The values that follow come from ChEMBL document CHEMBL1811853, “Design and evaluation of 3-aminopyrazolopyridinone kinase inhibitors inspired by the natural product indirubin” (Bioorg Med Chem, 2011).

Experiment [1] has as its target RAC-beta serine/threonine-protein kinase (Homo sapiens) (UniProt P31751). The experiment is described as follows: Inhibition of AKT2 at 30 uM by microfluidic mobility shift assay. In a few lines:
(§1)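 Single-concentration screen, singlicate, 30 uM final (diluted from 1 mM DMSO solutions), fluorescently tagged peptide substrate appropriate to each kinase, ATP at apparent Km for each protein. Phosphorylated and unphosphorylated peptides separated electrophoretically; conversion is the phosphorylated peak area over the sum of both peaks. No-inhibitor and no-ATP controls; H89 reference on each plate.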

For experiment [2], the target named is Glycogen synthase kinase-3 beta (Homo sapiens) (UniProt P49841). Kind of experiment: Inhibition of GSK3B at 30 uM by microfluidic mobility shift assay. In a few lines:
as §1

For experiment [3], the target named is Ribosomal protein S6 kinase alpha-1 (Homo sapiens) (UniProt Q15418). The experiment is described as follows: Inhibition of RSK1 at 30 uM by microfluidic mobility shift assay. Put shortly: as §1
Experiment [4] has as its target Tyrosine-protein kinase ABL1 (Homo sapiens, UniProt P00519). Kind of experiment: Inhibition of ABL at 30 uM by microfluidic mobility shift assay. Put shortly:
as §1

The target in experiment [5] is Mitogen-activated protein kinase 14 (Homo sapiens, UniProt Q16539). Kind of experiment: Inhibition of p38alpha at 30 uM by microfluidic mobility shift assay. Put shortly: as §1
The nature of experiment [6]: Inhibition of PKA at 30 uM by microfluidic mobility shift assay. In a few lines:
as §1

The target of experiment [7] is Insulin receptor (Homo sapiens) (UniProt P06213). The experiment is described as follows: Inhibition of INSR at 30 uM by microfluidic mobility shift assay. In a few lines: as §1
The target of experiment [8] is MAP kinase-activated protein kinase 2 (Homo sapiens, UniProt P49137). Kind of experiment: Inhibition of MAPKAPK2 at 30 uM by microfluidic mobility shift assay. Put shortly:
as §1

For experiment [9], the target named is T1, Serine/threonine-protein kinase D2 (Homo sapiens) (UniProt Q9BZL6).
T1 sequence (whole entry): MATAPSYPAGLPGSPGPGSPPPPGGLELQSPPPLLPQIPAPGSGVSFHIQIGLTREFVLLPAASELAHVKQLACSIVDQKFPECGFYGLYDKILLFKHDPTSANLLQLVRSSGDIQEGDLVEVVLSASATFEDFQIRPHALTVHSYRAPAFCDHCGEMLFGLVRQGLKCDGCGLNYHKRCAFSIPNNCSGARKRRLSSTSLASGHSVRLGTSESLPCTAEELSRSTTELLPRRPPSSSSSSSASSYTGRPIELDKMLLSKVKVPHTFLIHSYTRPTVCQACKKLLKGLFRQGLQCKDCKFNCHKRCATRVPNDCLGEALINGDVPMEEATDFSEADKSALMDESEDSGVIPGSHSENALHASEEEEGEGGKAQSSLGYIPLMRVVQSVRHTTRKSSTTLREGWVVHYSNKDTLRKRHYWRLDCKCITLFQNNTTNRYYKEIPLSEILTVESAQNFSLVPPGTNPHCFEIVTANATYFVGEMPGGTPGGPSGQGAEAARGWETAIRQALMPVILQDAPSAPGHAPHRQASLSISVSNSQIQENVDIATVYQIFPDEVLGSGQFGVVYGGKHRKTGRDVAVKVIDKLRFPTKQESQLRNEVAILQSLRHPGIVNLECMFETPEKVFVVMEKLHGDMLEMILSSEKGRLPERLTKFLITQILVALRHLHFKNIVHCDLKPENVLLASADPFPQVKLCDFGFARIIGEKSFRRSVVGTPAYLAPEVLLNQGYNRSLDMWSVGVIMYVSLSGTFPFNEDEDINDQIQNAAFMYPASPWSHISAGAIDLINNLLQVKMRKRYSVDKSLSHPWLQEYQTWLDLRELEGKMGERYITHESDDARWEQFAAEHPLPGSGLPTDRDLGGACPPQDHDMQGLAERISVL
Kind of experiment: Inhibition of PKD2 at 30 uM by microfluidic mobility shift assay. Put shortly:
as §1

In experiment [10] the target is Mitogen-activated protein kinase 3 (Homo sapiens) (UniProt P27361). The experiment is described as follows: Inhibition of ERK1 at 30 uM by microfluidic mobility shift assay. In a few lines:
as §1

Experiment [11] deals with Ribosomal protein S6 kinase alpha-5 (Homo sapiens) (UniProt O75582). The experiment is described as follows: Inhibition of MSK1 at 30 uM by microfluidic mobility shift assay. In a few lines:
as §1

Experiment [12] deals with Tyrosine-protein kinase Lck (Homo sapiens, UniProt P06239). Kind of experiment: Inhibition of LCK at 30 uM by microfluidic mobility shift assay. In a few lines: as §1
Experiment [13] deals with T2, Aurora kinase A (Homo sapiens) (UniProt O14965).
T2 sequence (whole entry): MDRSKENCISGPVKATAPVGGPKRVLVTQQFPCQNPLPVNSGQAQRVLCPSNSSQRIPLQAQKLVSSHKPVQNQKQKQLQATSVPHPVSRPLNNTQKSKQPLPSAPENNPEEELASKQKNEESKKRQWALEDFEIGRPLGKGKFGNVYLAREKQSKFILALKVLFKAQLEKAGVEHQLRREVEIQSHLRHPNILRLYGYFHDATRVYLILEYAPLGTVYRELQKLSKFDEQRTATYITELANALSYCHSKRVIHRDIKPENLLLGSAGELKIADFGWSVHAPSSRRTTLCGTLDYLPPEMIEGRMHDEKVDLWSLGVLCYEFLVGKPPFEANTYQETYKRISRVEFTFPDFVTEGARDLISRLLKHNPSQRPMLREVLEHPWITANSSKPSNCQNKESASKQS
The experiment is described as follows: Inhibition of AurA at 30 uM by microfluidic mobility shift assay. In a few lines:
as §1

Experiment [14] concerns the target RAC-alpha serine/threonine-protein kinase (Homo sapiens) (UniProt P31749). Kind of experiment: Inhibition of AKT1 at 30 uM by microfluidic mobility shift assay. Put shortly: as §1
Experiment [15] addresses T3, Serine/threonine-protein kinase Chk1 (Homo sapiens) (UniProt O14757).
T3 sequence (whole entry): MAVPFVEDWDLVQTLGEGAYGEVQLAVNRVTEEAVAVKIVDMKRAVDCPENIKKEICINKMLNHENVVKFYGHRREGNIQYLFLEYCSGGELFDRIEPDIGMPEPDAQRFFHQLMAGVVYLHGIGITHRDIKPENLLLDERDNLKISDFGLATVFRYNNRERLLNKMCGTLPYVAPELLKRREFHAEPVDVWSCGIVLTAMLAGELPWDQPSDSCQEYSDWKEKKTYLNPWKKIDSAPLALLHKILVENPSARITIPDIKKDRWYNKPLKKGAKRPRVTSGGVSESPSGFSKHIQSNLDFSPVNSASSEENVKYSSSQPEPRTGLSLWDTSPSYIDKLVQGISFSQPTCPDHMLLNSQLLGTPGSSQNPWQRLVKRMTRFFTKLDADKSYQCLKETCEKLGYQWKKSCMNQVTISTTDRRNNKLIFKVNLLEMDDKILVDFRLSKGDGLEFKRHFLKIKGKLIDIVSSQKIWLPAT
The experiment is described as follows: Inhibition of CHK1 at 30 uM by microfluidic mobility shift assay. Put shortly:
as §1

For experiment [16], the target named is Tyrosine-protein kinase Lyn (Homo sapiens, UniProt P07948). Kind of experiment: Inhibition of LYN at 30 uM by microfluidic mobility shift assay. In a few lines: as §1
Experiment [17] concerns the target Tyrosine-protein kinase Fyn (Homo sapiens, UniProt P06241). The experiment is described as follows: Inhibition of FYN at 30 uM by microfluidic mobility shift assay. Put shortly:
as §1

The target in experiment [18] is Mitogen-activated protein kinase 1 (Homo sapiens) (UniProt P28482). The experiment is described as follows: Inhibition of ERK2 at 30 uM by microfluidic mobility shift assay. Put shortly:
as §1

Experiment [19] addresses T4, MAP kinase-activated protein kinase 5 (Homo sapiens) (UniProt Q8IW41).
T4 sequence (whole entry): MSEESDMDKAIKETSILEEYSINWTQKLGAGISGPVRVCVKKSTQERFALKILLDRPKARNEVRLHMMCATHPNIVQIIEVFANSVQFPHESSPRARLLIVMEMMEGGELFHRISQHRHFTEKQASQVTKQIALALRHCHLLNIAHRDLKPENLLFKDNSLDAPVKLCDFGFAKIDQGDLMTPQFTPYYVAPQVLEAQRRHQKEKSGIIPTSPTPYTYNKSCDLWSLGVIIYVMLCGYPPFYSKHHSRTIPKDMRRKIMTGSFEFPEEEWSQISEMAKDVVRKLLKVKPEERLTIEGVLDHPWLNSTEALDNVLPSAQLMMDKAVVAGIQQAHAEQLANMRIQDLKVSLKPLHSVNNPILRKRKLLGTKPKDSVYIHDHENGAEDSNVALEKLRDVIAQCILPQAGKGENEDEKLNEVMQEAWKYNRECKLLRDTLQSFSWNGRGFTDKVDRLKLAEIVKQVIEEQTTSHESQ
The experiment is described as follows: Inhibition of PRAK1 at 30 uM by microfluidic mobility shift assay. Put shortly:
as §1

Experiment [20] addresses Proto-oncogene tyrosine-protein kinase Src (Homo sapiens, UniProt P12931). Kind of experiment: Inhibition of SRC at 30 uM by microfluidic mobility shift assay. In a few lines: as §1
The target of experiment [21] is Serine/threonine-protein kinase Chk2 (Homo sapiens, UniProt O96017). Kind of experiment: Inhibition of CHK2 at 30 uM by microfluidic mobility shift assay. In a few lines:
as §1

The term inhibition denotes the change of the read-out against control, counted positive when it falls.

Chain of Ribosomal protein S6 kinase alpha-1 (Homo sapiens) (Q15418 whole entry): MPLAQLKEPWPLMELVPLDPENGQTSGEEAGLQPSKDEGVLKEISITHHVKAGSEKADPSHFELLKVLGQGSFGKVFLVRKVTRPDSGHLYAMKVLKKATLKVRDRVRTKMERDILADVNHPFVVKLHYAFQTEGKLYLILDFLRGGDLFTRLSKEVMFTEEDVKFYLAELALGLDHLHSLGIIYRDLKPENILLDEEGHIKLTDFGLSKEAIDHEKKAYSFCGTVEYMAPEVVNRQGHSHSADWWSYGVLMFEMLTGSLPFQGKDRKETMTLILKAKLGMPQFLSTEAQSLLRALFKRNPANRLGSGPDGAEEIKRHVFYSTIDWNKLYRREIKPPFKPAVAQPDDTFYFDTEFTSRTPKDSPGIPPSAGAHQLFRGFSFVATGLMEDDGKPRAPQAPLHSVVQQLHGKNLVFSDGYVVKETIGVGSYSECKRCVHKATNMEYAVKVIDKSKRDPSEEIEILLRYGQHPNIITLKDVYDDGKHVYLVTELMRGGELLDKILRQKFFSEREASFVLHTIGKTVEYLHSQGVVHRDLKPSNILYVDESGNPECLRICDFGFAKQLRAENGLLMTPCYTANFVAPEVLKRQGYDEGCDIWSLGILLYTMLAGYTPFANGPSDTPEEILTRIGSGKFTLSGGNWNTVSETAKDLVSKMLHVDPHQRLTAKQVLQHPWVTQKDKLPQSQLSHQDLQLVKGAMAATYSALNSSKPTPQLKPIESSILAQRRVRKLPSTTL
Chain of Serine/threonine-protein kinase Chk2 (O96017 whole entry): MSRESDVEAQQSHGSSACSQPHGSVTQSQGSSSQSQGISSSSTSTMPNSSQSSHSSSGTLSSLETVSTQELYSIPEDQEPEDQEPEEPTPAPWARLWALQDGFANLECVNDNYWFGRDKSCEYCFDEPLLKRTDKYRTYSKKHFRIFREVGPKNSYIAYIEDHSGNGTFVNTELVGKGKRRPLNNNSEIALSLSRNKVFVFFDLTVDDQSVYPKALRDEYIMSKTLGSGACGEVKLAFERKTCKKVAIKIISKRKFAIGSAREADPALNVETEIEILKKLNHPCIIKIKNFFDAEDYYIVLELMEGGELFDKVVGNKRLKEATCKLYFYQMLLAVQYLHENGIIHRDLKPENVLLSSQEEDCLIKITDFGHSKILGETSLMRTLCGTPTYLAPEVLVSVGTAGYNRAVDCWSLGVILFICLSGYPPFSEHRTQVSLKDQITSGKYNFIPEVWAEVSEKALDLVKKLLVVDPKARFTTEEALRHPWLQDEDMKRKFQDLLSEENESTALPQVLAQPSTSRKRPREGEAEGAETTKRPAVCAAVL
Chain of RAC-alpha serine/threonine-protein kinase (Homo sapiens) (P31749 whole entry): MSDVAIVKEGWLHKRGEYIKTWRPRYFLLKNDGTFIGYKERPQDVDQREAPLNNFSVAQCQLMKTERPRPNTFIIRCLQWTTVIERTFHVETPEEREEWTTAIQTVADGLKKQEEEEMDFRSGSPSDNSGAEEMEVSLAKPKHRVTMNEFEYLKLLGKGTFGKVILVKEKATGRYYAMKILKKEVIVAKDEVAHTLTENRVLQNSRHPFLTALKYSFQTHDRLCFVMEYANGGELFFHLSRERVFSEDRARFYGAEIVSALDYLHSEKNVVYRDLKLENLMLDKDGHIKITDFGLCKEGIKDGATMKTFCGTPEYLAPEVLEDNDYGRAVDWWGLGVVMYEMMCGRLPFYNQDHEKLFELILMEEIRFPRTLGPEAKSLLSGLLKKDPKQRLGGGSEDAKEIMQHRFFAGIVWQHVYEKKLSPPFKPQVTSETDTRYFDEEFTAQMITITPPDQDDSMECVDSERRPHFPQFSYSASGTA
Chain of Mitogen-activated protein kinase 14 (Q16539 whole entry): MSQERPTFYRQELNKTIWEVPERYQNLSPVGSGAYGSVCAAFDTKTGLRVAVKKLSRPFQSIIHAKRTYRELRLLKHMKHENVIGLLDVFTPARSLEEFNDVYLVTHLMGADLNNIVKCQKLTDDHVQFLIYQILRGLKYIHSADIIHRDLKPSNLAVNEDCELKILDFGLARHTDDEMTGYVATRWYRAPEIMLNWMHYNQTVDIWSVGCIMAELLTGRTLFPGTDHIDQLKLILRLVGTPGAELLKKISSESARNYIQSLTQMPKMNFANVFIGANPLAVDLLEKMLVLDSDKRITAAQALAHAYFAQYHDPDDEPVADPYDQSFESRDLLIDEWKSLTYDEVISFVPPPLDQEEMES
Chain of Mitogen-activated protein kinase 3 (Homo sapiens) (P27361 whole entry): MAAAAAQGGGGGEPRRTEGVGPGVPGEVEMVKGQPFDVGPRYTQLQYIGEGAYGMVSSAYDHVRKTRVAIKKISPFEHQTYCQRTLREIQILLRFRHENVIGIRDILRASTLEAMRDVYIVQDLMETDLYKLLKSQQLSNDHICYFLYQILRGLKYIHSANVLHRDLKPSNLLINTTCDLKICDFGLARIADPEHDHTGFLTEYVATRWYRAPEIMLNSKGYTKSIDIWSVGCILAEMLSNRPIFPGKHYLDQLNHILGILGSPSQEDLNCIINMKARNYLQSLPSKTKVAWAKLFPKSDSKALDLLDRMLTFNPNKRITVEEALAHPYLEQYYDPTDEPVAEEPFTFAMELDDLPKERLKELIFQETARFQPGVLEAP
Chain of RAC-beta serine/threonine-protein kinase (Homo sapiens) (P31751 whole entry): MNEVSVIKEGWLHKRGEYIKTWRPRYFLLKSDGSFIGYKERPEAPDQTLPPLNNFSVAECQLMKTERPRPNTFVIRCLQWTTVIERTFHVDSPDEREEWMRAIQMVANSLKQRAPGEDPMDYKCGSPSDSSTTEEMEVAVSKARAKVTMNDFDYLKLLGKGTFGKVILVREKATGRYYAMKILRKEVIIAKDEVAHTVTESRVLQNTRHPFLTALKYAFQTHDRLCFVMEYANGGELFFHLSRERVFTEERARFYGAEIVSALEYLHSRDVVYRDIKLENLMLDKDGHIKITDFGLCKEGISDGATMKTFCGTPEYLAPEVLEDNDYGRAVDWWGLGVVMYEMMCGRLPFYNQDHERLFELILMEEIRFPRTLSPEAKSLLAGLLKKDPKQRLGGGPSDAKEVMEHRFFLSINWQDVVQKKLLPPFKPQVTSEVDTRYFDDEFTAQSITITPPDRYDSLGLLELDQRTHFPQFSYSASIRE
Chain of Tyrosine-protein kinase Lyn (P07948 2-512 limits assumed): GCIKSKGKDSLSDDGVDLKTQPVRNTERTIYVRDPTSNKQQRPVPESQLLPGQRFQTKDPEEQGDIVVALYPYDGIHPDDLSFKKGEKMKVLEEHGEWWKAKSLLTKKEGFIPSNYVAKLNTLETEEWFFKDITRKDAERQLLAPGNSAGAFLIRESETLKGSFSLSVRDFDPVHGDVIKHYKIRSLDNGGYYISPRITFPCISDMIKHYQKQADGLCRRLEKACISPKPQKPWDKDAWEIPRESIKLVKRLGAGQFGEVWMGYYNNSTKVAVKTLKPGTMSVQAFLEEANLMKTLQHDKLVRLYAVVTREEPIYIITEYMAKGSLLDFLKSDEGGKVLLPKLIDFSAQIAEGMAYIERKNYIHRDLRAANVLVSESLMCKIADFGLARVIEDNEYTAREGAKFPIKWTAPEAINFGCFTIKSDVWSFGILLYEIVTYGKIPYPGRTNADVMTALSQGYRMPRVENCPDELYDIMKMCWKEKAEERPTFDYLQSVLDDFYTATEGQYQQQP
Chain of Tyrosine-protein kinase Fyn (P06241 2-537 limits assumed): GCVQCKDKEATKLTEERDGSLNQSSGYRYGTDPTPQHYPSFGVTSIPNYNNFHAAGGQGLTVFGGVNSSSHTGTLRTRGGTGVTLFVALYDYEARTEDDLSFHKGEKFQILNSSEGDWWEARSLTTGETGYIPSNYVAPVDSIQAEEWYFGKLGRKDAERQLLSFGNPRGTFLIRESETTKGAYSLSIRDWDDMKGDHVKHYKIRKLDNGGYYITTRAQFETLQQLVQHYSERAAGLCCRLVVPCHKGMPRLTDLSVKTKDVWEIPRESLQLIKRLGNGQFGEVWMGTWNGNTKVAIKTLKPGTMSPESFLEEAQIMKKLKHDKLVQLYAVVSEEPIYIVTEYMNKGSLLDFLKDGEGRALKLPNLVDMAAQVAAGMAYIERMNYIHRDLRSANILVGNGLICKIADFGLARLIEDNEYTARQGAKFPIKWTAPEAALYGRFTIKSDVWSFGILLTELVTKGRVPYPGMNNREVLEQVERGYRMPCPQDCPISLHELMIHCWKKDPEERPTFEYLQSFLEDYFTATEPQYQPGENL
Chain of Mitogen-activated protein kinase 1 (Homo sapiens) (P28482 whole entry): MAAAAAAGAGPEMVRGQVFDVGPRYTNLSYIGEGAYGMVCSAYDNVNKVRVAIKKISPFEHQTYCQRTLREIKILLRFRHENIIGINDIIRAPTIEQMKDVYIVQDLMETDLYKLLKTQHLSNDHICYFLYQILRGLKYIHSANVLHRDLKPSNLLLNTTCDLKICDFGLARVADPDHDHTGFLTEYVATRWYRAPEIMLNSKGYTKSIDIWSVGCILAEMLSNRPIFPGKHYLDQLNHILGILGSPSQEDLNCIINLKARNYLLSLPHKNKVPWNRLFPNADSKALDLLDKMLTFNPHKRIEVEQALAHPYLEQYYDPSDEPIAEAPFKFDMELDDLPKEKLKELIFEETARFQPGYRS
Chain of MAP kinase-activated protein kinase 2 (P49137 whole entry, looked up): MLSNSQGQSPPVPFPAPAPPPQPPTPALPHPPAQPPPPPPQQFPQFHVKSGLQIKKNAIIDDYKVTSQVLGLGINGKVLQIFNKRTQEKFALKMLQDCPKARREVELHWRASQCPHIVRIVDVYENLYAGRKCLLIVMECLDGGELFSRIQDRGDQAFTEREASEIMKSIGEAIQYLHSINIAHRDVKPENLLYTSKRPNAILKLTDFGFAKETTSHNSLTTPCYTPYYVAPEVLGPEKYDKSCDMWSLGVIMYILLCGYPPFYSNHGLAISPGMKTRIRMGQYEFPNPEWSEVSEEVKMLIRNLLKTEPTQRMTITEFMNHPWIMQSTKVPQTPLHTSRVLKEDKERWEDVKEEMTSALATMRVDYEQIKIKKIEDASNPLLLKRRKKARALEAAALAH

As for `COCCNc1nc(C)cc2nn(-c3ccccc3)c(N)c12`, the inhibition in experiment [1] worked out at 2%; in experiment [2], 10%; in experiment [3] it was 2%; in experiment [4], 4%; in experiment [5], 3%; in experiment [6], 1%. The inhibition in [7] was 1%; in experiment [8], 3%; in experiment [9], -1%; in experiment [10] it was 3%; in [11] it was 3%; in experiment [12] it was 0%. The inhibition was 32% in experiment [13]; 3% in experiment [14]; 0% in experiment [15]; 6% in experiment [16]; -3% in [17]; -1% in [18]. The values for the inhibition in experiment [19], in experiment [20] and in experiment [21] were 2%, 2% and 4%, respectively.
On to `Cc1cc2nc(-c3ccccc3)nc(N)c2c(=O)[nH]1`, for which the inhibition in [1] came to 2%; in experiment [2], 86%; in [3] it was 14%; in experiment [4], 39%; in [5], 7%; in [6] it was 50%. The inhibition in experiment [7] was 5%; in experiment [8] it was 22%; in experiment [9], 5%; in experiment [10], 10%; in [11], 15%; in [12], 45%. Also, the inhibition in experiment [13] was 34%; in experiment [14], 7%; in experiment [15] it was 3%; in [16] it was 23%; in [17], 32%; in [18], 11%. The figures for the inhibition in experiment [19], in experiment [20] and in [21] were 5%, 40% and 4%, respectively.
As for `Nc1n[nH]c2cc(-c3cccs3)[nH]c(=O)c12`, the inhibition in experiment [1] is 5%; in experiment [2], 89%; in [3], 35%; in experiment [4] it was 63%; in [5] it was 6%; in experiment [6] it was 79%. Also, the inhibition in experiment [7] came to 21%; in experiment [8], 58%; in experiment [9] it was 5%; in [10], 15%; in [11], 63%; in experiment [12] it was 58%. In addition, the inhibition in [13] turned out to be 67%; in [14], 4%; in experiment [15], 44%; in experiment [16] it was 63%; in experiment [17], 69%; in [18], 15%. Besides, the values for the inhibition in experiment [19], in experiment [20] and in experiment [21] were 12%, 74% and 59%, respectively.
For the compound `Nc1n[nH]c2cc(CC3CCNCC3)[nH]c(=O)c12`, the inhibition in experiment [1] was determined as 6%; in experiment [2] it was 4%; in experiment [3] it was 11%; in experiment [4] it was 7%; in experiment [5], 3%; in experiment [6] it was 71%. The inhibition in [7] is 1%; in experiment [8], 35%; in experiment [9] it was -6%; in experiment [10], 4%; in [11] it was 62%; in [12], 4%. Besides, the inhibition is 5% in experiment [13]; 13% in [14]; 16% in experiment [15]; -1% in experiment [16]; -3% in [17]; -2% in experiment [18]. Moreover, the inhibition in experiment [19] stood at 3%; in [20], 4%; in experiment [21], 7%.
For `Cc1cc2c(c(N)nn2C)c(N2CCOCC2)n1`, the inhibition in [1] is 12%; in [2], 8%; in [3] it was 1%; in experiment [4], 15%; in experiment [5] it was 2%; in [6] it was -2%. Moreover, the inhibition in experiment [7] is 3%; in experiment [8], -2%; in experiment [9] it was -4%; in [10] it was 4%; in [11], 4%; in [12] it was 10%. The inhibition in experiment [13] was 17%; in experiment [14], -8%; in experiment [15] it was -5%; in [16] it was 17%; in experiment [17], 9%; in experiment [18] it was -1%. The results for the inhibition in experiment [19], in experiment [20] and in experiment [21] were 5%, 7% and 3%, respectively.
